Data published in ChEMBL document CHEMBL1128579, “The role of charge in polyamine analogue recognition” (J Med Chem, 1995).

Columns and labels:
[1] = Titrimetrically measured pKa3 value of the compound; assay type: physicochemical; settings: read-out: pKa3
Method in brief: (§1)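 pKa values determined by titration; relative abundance of each ionic species then calculated for pH 7.4.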

[2] = Titrimetrically measured pKa1 value of the compound; assay type: physicochemical; settings: read-out: pKa1; method in brief: as §1
[3] = Titrimetrically measured pKa2 value of the compound; assay type: physicochemical; settings: read-out: pKa2; method in brief: as §1
[4] = Titrimetrically measured pKa4 value of the compound; assay type: physicochemical; settings: read-out: pKa4; method in brief: as §1
L1210 [5] = test: Impact (2 uM) on polyamine(Put) pools in L1210 cells, expressed relative to untreated controls (control = 100%).; assay type: functional, Mus musculus
Method in brief: (§2)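 Logarithmic-phase murine L1210 cells grown 48 h with analogue at the stated concentration. Cells washed twice in cold RPMI-1640 and extracted with 0.6 N perchloric acid; supernatants held at -20 °C, then analysed by HPLC. Put, Spd and Spm given relative to untreated controls (100%); intracellular analogue given as pmol/10^6 cells.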

L1210 [6] = test: Level (2 uM) in L1210 cells.; assay type: functional, Mus musculus; method in brief: as §2
L1210 [7] = test: Impact (2 uM) on polyamine(Spd) pools in L1210 cells, expressed relative to untreated controls (control = 100%).; assay type: functional, Mus musculus; method in brief: as §2
[8] = target: Spermidine/spermine N(1)-acetyltransferase (SAT) (Mus musculus) (UniProt Q6P8J2+P48026); test: Impact on polyamine biosynthetic enzyme Spermidine N-acetyl-transferase in L1210 cells treated with the compound for 48 hr.; assay type: cell-based; design: concentration or dose not given beside the values
Chain of Spermidine/spermine N(1)-acetyltransferase (SAT) (Mus musculus) (P48026 whole entry, looked up): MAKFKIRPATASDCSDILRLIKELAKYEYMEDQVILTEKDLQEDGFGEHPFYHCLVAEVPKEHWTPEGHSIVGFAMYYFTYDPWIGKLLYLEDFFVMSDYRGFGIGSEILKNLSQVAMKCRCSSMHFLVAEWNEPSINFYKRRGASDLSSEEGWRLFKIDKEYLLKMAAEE
Chain of Spermidine/spermine N(1)-acetyltransferase (SAT) (Mus musculus) (Q6P8J2 whole entry, looked up): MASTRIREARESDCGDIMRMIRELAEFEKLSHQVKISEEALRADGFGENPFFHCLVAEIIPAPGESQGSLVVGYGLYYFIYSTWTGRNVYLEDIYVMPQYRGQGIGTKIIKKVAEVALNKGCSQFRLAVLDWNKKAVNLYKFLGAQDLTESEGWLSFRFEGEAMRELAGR
Method in brief: (§3)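 L1210 cells treated with analogue: 4 h for ODC, 6 h for AdoMetDC, 48 h for SSAT. ODC and AdoMetDC measured as 14CO2 released from [14C]carboxyl-labeled L-ornithine or S-adenosyl-L-methionine. SSAT measured as [14C]acetylspermidine formed from SPD and [14C]acetyl-CoA. Triplicate runs, each with untreated and positive controls (10 μM DENSPM for ODC and AdoMetDC). Activity given as % of untreated control.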

L1210 [9] = test: Inhibitory concentration against L1210 cells on 96 hr incubation.; assay type: functional, cell-based; settings: Mus musculus, L1210, 96 h
Method in brief: (§4)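 Murine L1210 leukemia cells in suspension in RPMI-1640 with 10% NuSerum, HEPES-MOPS and 1 mM aminoguanidine, 37 °C, 5% CO2. Log-phase cultures at (0.5-1.0) × 10^5 cells/mL treated with filtered aqueous analogue for 48 h, then reseeded and grown a further 48 h. Cells counted by Coulter counter. IC50 is the concentration giving 50% of control growth, corrected for initial inoculum.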

[10] = target: T1, Ornithine decarboxylase (Mus musculus) (UniProt P00860); test: Impact on polyamine biosynthetic enzyme, Ornithine decarboxylase in L1210 cells treated with the compound for 4 hr.; assay type: cell-based; design: concentration or dose not given beside the values; method in brief: as §3
T1 sequence (whole entry): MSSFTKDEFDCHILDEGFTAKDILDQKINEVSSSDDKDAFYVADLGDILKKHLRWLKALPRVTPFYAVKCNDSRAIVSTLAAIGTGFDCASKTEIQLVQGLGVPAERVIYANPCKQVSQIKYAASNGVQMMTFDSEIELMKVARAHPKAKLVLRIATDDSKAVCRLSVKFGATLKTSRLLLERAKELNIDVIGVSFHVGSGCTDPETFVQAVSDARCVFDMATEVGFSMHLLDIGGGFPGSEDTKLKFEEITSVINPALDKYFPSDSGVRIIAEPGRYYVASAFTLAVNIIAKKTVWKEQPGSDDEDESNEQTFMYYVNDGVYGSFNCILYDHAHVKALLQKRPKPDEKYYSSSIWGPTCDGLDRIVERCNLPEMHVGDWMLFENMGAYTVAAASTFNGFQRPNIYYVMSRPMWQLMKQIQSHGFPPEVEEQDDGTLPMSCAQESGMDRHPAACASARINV

L1210 [11] = test: Impact on polyamine biosynthetic enzyme, S-adenosyl-L-methionine decarboxylase in L1210 cells treated with the compound for 6 hr.; assay type: cell-based; design: concentration or dose not given beside the values; method in brief: as §3
L1210 [12] = test: Impact (2 uM) on polyamine(Spm) pools in L1210 cells, expressed relative to untreated controls (control = 100%).; assay type: functional, Mus musculus; method in brief: as §2
L1210 [13] = test: Concentration inhibiting radiolabeled spermidine transport in L1210 cells.; assay type: functional, cell-based, Mus musculus
Method in brief: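 Competition with [3H]- or [14C]spermidine uptake into L1210 leukemia cells. Cells incubated 20 min at 37 °C in RPMI-1640 with 1, 2, 4, 6, 8 and 10 μM radiolabeled SPD, alone or plus 10, 25 or 50 μM analogue. Cells pelleted at 0–4 °C, washed with cold medium containing 1 μM SPD, NaOH-dissolved, then scintillation counted. Ki taken from Lineweaver–Burk plots as simple competitive inhibition.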

L1210 [14] = test: Impact (100 uM) on polyamine(Put) pools in L1210 cells, expressed relative to untreated controls (control = 100%).; assay type: functional, Mus musculus; method in brief: as §2
L1210 [15] = test: Impact (100 uM) on polyamine(Spm) pools in L1210 cells, expressed relative to untreated controls (control = 100%).; assay type: functional, Mus musculus; method in brief: as §2
L1210 [16] = test: Impact (100 uM) on polyamine(Spd) pools in L1210 cells, expressed relative to untreated controls (control = 100%).; assay type: functional, Mus musculus; method in brief: as §2
L1210 [17] = test: Level (100 uM) in L1210 cells.; assay type: functional, Mus musculus; method in brief: as §2
L1210 [18] = test: Inhibitory concentration against L1210 cells on 96h incubation.; assay type: functional, cell-based; settings: Mus musculus, L1210, 96 h; method in brief: as §4
L1210 [19] = test: Impact (30 uM) on polyamine(Spd) pools in L1210 cells, expressed relative to untreated controls (control = 100%).; assay type: functional, Mus musculus; method in brief: as §2
L1210 [20] = test: Level (30 uM) in L1210 cells.; assay type: functional, Mus musculus; method in brief: as §2
L1210 [21] = test: Impact (30 uM) on polyamine(Spm) pools in L1210 cells, expressed relative to untreated controls (control = 100%).; assay type: functional, Mus musculus; method in brief: as §2
L1210 [22] = test: Impact (30 uM) on polyamine(Put) pools in L1210 cells, expressed relative to untreated controls (control = 100%).; assay type: functional, Mus musculus; method in brief: as §2

| Structure (SMILES) | pKa [1] | pKa [2] | pKa [3] | pKa [4] | Control [8] | IC50 (L1210 [9]) | Control [10] | Control (L1210 [11]) | Ki (L1210 [13]) | Polyamine pools (L1210 [14]) | Polyamine pools (L1210 [15]) | Polyamine pools (L1210 [16]) | IC50 (L1210 [18]) | other results |
| --- | --- | --- | --- | --- | --- | --- | --- | --- | --- | --- | --- | --- | --- | --- |
| NCCCNCCCCNCCCN [SPERMINE] | 8.82 | 10.9 | 10.1 | 7.95 |  |  |  |  |  |  |  |  |  |  |
| C(CCNCC1CCNCC1)CNCC1CCNCC1 | 9.43 | 10.9 | 10.7 | 8.45 | 325% | 0.1 µM | 6% | 39% | 4.9 µM |  |  |  |  | Polyamine pools (L1210 [5]): 0%; Analogue level (L1210 [6]): 2518 pM (10e6*cells)-1; Polyamine pools (L1210 [7]): 5%; Polyamine pools (L1210 [12]): 50% |
| c1cc(CNCCCCNCc2ccncc2)ccn1 | 4.43 | 9.23 | 7.64 | 3.77 | 87% | 80 µM | 90% | 100% | > 500 µM | 87% | 99% | 95% |  |  |
| FC(F)(F)CNCCCNCCCCNCCCNCC(F)(F)F | 4.81 | 10.5 | 9.41 | 4.09 | 97% |  | 100% | 100% | 285 µM | 103% | 108% | 103% | > 100 µM | Analogue level (L1210 [17]): <20 pM (10e6*cells)-1 |
| c1cc(CCNCCCCNCCc2ccncc2)ccn1 | 5.69 | 9.81 | 8.85 | 4.93 | 140% | > 100 µM | 100% | 100% | > 500 µM | 124% | 96% | 85% |  |  |
| CCNCCCNCCCCNCCCNCC [BIS(ETHYL)SPERMINE] |  |  |  |  | 460% |  | 3% | 28% |  |  |  |  | 0.2 µM | Polyamine pools (L1210 [19]): 0%; Analogue level (L1210 [20]): 1780 pM (10e6*cells)-1; Polyamine pools (L1210 [21]): 22%; Polyamine pools (L1210 [22]): 0% |
